Screens from PubChem BioAssay.
ABHD5 PLIN5 PPI: blocks binding of human ABHD5 to perilipin-5; Q00G26+Q8WTS1; Split G. princeps luciferase complementation, luminescence, 4 h; inhibition, % at 4 µM; 360,000 tested, 0.78% active; AID 602281;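 active means inhibition above the mean inhibition across every tested compound plus 3 SD, cut at about 22% in these data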
UPR CHOP act: apoptotic UPR (CHOP) activation. CHO-CHOP luciferase reporter, luminescence; percent of tunicamycin response over DMSO baseline. activation, % at 10 µM. 330,000 tested, 0.34% active. AID 449763;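 active means at 10 µM dose, activation of 40% or more, normalized to positive control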
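measured by = luciferase luminescence | assay system = CHO-CHOP cells, stable luciferase reporter of PERK-eIF2a-CHOP signalling | amount = 500 reporter cells seeded per well | timing = 6 h compound exposure at 37 °C after overnight seeding | controls = positive tunicamycin 10 µg/mL, negative DMSO alone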
UPR XBP1 act: activators of adaptive arm of unfolded protein response (XBP1). CHO-XBP1 luciferase reporter, IRE1-XBP1 UPR activation, luminescence; percent of tunicamycin response, DMSO as zero. activation, % at 20 µM. 330,000 tested, 0.33% active. AID 463104;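 active means versus positive control, 20 µM dose yields 30% or more activation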
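Material: CHO-XBP1 cells stably carrying IRE1-XBP1-driven luciferase reporter | Medium: F12 with 10% serum | Compound dosing: 20 µM single concentration, DMSO 1% | Incubation: Overnight seeding at 37 °C, 6 h compound treatment at 37 °C | Detection: Steady-Glo luminescence read | Read-out basis: % activation of reporter signal versus tunicamycin and DMSO controls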
Granule exo inh: lytic granule exocytosis inhibition. TALL-104 LAMP-1 surface exposure, flow cytometry; cells stimulated with thapsigargin and PMA. inhibition, % at 10 µM. 360,000 tested, 0.66% active. AID 651702;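 active means inhibition above about 55%, limit read from the data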
Mdm2-MdmX inh: human Mdm2/MdmX binding inhibition. SaOS-2 split-luciferase Mdm2/MdmX complementation, luminescence. AID 485346. 330,000 tested, 3% active. inhibition, % at 8 µM. O15151+Q00987;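 active means inhibition of at least 50% at 8 µM in the primary screen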
Target sequence (O15151 whole entry, looked up): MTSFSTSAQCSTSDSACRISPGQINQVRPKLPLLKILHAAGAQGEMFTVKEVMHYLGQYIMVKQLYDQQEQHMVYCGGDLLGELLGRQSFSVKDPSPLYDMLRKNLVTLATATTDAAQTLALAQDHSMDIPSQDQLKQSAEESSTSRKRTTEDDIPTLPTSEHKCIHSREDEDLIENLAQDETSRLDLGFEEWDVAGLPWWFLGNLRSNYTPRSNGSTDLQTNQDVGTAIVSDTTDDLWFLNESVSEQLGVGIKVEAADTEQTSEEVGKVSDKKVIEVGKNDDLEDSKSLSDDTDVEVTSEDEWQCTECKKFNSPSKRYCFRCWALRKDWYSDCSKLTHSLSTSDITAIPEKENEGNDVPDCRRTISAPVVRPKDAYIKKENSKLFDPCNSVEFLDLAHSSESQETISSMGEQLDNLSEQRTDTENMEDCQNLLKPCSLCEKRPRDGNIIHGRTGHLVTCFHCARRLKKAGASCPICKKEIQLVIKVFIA
Target sequence (Q00987 whole entry, looked up): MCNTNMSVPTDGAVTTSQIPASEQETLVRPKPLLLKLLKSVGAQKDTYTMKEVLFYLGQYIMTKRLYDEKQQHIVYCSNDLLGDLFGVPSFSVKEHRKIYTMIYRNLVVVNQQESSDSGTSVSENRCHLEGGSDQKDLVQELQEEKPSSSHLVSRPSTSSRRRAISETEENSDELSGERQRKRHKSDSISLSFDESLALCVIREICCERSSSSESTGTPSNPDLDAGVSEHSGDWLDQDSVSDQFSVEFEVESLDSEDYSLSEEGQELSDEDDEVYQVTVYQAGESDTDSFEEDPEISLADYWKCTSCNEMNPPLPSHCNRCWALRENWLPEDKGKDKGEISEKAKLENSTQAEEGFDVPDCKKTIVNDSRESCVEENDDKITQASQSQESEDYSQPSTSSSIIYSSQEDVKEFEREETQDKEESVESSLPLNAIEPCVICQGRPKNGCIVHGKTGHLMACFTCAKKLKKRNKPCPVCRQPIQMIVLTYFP
Exocytosis CP01: blocks lytic granule exocytosis. inhibition, % at 10 µM. 1,500 tested, 11% active. AID 651954. TALL-104 cells, LAMP-1 externalization, flow cytometry; stimulated with PMA plus thapsigargin. shares compounds with Granule exo inh; in the data active means inhibition above about 60%
Of the large screens only hits and unclear results are named; the others gave an inactive call (follow-up assays come after a bar, where shown). Shown are actives, neighbours in structure and some others; about 4% of the full set was active somewhere.

C=CCn1c(C)nnc1SCC(=O)Nc1oc(C)c2c(C)n[nH]c(=O)c12	Granule exo inh 80 | Exocytosis CP01 inactive
CCN1C(=O)c2cccc3c(S(=O)(=O)N4CCCC4C(=O)O)ccc1c23 (configuration not stated)	Granule exo inh 60 | Exocytosis CP01 inactive
CN(C)CC(O)COC(c1ccc(Cl)cc1)c1ccc(Cl)cc1 (configuration not stated)	Granule exo inh 66 | Exocytosis CP01 inactive
COCCNC(=O)CSc1nc2cc(OC)c(OC)cc2c(=O)n1CCC1=CCCCC1	none (no result: UPR CHOP act, UPR XBP1 act, Mdm2-MdmX inh)
Cc1noc(C)c1S(=O)(=O)N(CC(=O)NCCc1ccccc1)c1ccc(C(C)C)cc1	Granule exo inh 56 | Exocytosis CP01 inactive
CSc1ccc(CN2CCCC(N3CCN(c4ccccc4)CC3)C2)cc1 (configuration not stated)	Granule exo inh 67 | Exocytosis CP01 inactive
CN(C)CCCN(C(=O)COc1ccccc1)c1nc2ccc(Cl)cc2s1	none
C[C@@H]1CN([C@H](C)CO)C(=O)c2c(c3ccccc3n2C)-c2ccccc2CO[C@H]1CN(C)Cc1ccc(Oc2ccccc2)cc1	Granule exo inh 56 (no result: UPR CHOP act, UPR XBP1 act, Mdm2-MdmX inh) | Exocytosis CP01 inactive
COc1cc(C2c3cc4c(cc3C(O)C3COCC23)OCO4)cc(OC)c1OC (configuration not stated)	none (no result: UPR CHOP act, UPR XBP1 act, Mdm2-MdmX inh)
C/C(=N\NC(=O)COc1ccccc1-c1ccccc1)c1cccnc1	none
Fc1ccc(/C=C\c2nccc3c2[nH]c2ccccc23)cc1	Granule exo inh 83 | Exocytosis CP01 93
O=C(COC(=O)c1ccco1)NC1CCCC1	Granule exo inh 72 | Exocytosis CP01 inactive
COc1ccc2c(c1OC)C(=O)OC2Nc1nc(-c2ccc([N+](=O)[O-])cc2)cs1 (configuration not stated)	none
Cc1ccc(Cc2c(-c3ccco3)nc3c4ccccc4ccn23)cc1	Granule exo inh 58 (no result: UPR CHOP act, UPR XBP1 act, Mdm2-MdmX inh) | Exocytosis CP01 inactive
COCCNC(=S)N(CCc1c(C)[nH]c2ccc(F)cc12)Cc1ccco1	Granule exo inh 63 | Exocytosis CP01 inactive
Cc1cc(Br)cc(Cl)c1OCC(=O)N1CCN(C(=O)c2ccco2)CC1	Granule exo inh 89 | Exocytosis CP01 inactive
N=C(N)N=Nc1c(O)[nH]c2ccc(Br)cc12	none
CCCOc1ccc(/C=C/C(=O)Nc2ccc([N+](=O)[O-])cc2)cc1	none
O=C(Cc1cccs1)N(Cc1cccs1)C1(C(=O)NC2CCCC2)CCCCC1	Granule exo inh 77 | Exocytosis CP01 inactive
CCOc1ccc(NC(=O)C2C(c3ccccc3)C2(Cl)Cl)cc1 (configuration not stated)	Granule exo inh 81 | Exocytosis CP01 inactive
CC(C(=O)Nc1ccc(OCc2ccccc2)cc1)N1CCCC1 (configuration not stated)	none
Cc1ccc(C)c(N2CCN(CCCNC(=O)Cn3c(=O)c4cccn4c4cccnc43)CC2)c1	Granule exo inh 75 | Exocytosis CP01 inactive
Fc1ccc(NC(=S)NC2CCN(Cc3ccccc3)CC2)cc1	none
CCN(CC(=O)Nc1cccc(OC)c1)C(=O)c1ccco1	none
Cc1cc(Nc2nc3ccccc3[nH]c2=O)n(-c2ccccc2)n1	none
O=C(c1ccccc1)c1ccc(N2CCOCC2)cc1	none (no result: UPR CHOP act, UPR XBP1 act, Mdm2-MdmX inh)
CCCC(=O)N1CCN(c2ccc(NC(=O)c3ccco3)cc2)CC1	none
CCOc1ccccc1C(=O)Nc1ccc(C(=O)c2ccccc2)cc1	Granule exo inh 60 | Exocytosis CP01 inactive
COc1cc(Cl)ccc1OCc1cc(C(=O)NCC(C)(C)N2CCOCC2)no1	none
COc1ccccc1N(C)S(=O)(=O)c1ccc(C(=O)NCCc2ccc(F)cc2)cc1	none
Cc1cc(Cl)ccc1OCC(=O)NNC(=O)C1CCCO1 (configuration not stated)	none
COc1ccc(C(=O)NCC2(c3ccccc3)CCCC2)c(OC)c1	Granule exo inh 88 | Exocytosis CP01 inactive
Cc1ccc(NS(=O)(=O)c2cccc(C(=O)NCCc3c[nH]c4ccccc34)c2)c(C)c1	Granule exo inh 62 | Exocytosis CP01 inactive
CC(C)CN(C(=O)CSc1nnc(C2CC2)n1-c1ccccc1)C1CCS(=O)(=O)C1 (configuration not stated)	none
CN(c1ccccc1)S(=O)(=O)c1ccc(C(=O)NCCc2ccc(F)cc2)cc1	Granule exo inh 72 | Exocytosis CP01 inactive
COc1ccc(NC(=O)C2C(c3ccccc3)C2(Cl)Cl)c(OC)c1 (configuration not stated)	Granule exo inh 66 | Exocytosis CP01 inactive
